Experimental data from ChEMBL document CHEMBL4715820, “Aglycone Ebselen and β-d-Xyloside Primed Glycosaminoglycans Co-contribute to Ebselen β-d-Xyloside-Induced Cytotoxicity” (J Med Chem, 2018).
The source made the active and inactive calls. The rule behind the calls is not given here.

Assays:
CHO [1] = test: Induction of GAG biosynthesis in CHO pgsA-745 cells assessed as increase in GlcN level in culture media at 10 uM incubated for 48 hrs by immunostaining based confocal microscopic analysis relative to control; type: functional, cell-based; conditions: Cricetulus griseus
[2] = Induction of GAG priming in CHO pgsA-745 cells assessed as change in UA-GalNAc4S relative intensity level at 10 uM incubated for 24 hrs by LC-MS analysis (reference value: 2.9); type: functional; conditions: Cricetulus griseus, time 48 hrs, in the assay text read “incubated for 48 hrs” for “incubated for 24 hrs”
Outline: (§1)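 Disaccharide LC-MS: CHO pgsA-745 cells treated at 10 μM in 0.1% DMSO, GAGs purified from cells or medium, digested with 1 mU chondroitinase ABC (5 mM NH4Ac pH 7.0, 37 °C, 24 h); treated samples PMP-labelled, DMSO controls D5-PMP-labelled, mixed at equal cellular protein (1 mg), co-injected on C18 capillary LC, negative-ion MS; paired ion intensities compared.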

[3] = (§2) Induction of GAG biosynthesis in CHO pgsA-745 cells assessed as increase in GalN level at 10 uM incubated for 48 hrs by immunostaining based confocal microscopic analysis relative to control; type: functional, Cricetulus griseus
[4] = Induction of GAG priming in CHO pgsA-745 cells assessed as increase in non-sulfated delta-UA-GalNAc level in from the cell culture media at 10 uM incubated for 48 hrs by LC-MS analysis relative to control; conditions: Cricetulus griseus
HCT-116 [5] = test: Cytotoxicity in human HCT-116 cells assessed as reduction in cell viability incubated for 48 hrs by resazurin dye based assay; type: functional; conditions: for IC50: HCT-116, 48 h
Outline: (§3)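 Cells seeded at 2000/well, 24 h later exposed to serial dilutions (0.1% DMSO vehicle) in complete medium for 48 h; resazurin (2 mg/mL stock) then added for 16 h; fluorescence at 544 nm excitation/595 nm emission, proportional to living cells. Triplicate wells, repeated twice; IC50 from concentration-response.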

[6] = Induction of GAG priming in CHO pgsA-745 cells assessed as change in UA-GalNAc6S relative intensity level at 10 uM incubated for 24 hrs by LC-MS analysis (reference value: 29.19); type: functional; conditions: Cricetulus griseus, time 48 hrs, in the assay text read “incubated for 48 hrs” for “incubated for 24 hrs”; outline: as §1
HT-29 = test: Cytotoxicity in human HT-29 cells assessed as reduction in cell viability incubated for 48 hrs by resazurin dye based assay; type: functional; conditions: for IC50: HT-29, 48 h; outline: as §3
A549 = test: Cytotoxicity in human A549 cells assessed as reduction in cell viability incubated for 48 hrs by resazurin dye based assay; type: functional; conditions: for IC50: A549, 48 h; outline: as §3
NCI-H1299 = test: Cytotoxicity in human NCI-H1299 cells assessed as reduction in cell viability incubated for 48 hrs by resazurin dye based assay; type: functional; conditions: for IC50: NCI-H1299, 48 h; outline: as §3
[7] = Induction of GAG priming in CHO pgsA-745 cells assessed as increase in delta-UA-GalNAc4S level in from the cell culture media at 10 uM incubated for 24 hrs by LC-MS analysis relative to control; type: functional; conditions: Cricetulus griseus, time 48 hrs, in the assay text read “48 hrs” for “24 hrs”; outline: as §1
[8] = Induction of GAG priming in CHO pgsA-745 cells assessed as change in UA-GalNAc relative intensity level at 10 uM incubated for 24 hrs by LC-MS analysis (reference value: 44.74); type: functional, Cricetulus griseus; outline: as §1
CHO [9] = test: Induction of GAG priming in CHO pgsA-745 cells assessed as increase in FGF7/GAGs/FGFR2B ternary complex formation at 10 uM incubated for 24 hrs by confocal microscopy; type: functional, cell-based; conditions: Cricetulus griseus
Outline: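 Ternary complex assay: CHO pgsA-745 cells on coverslips treated 10 μM with 0.1% DMSO for 24 h at 37 °C, fixed in 4% formaldehyde 15 min, then incubated sequentially with FGFR2B-Fc, FGF7 and Protein A-Alexa Fluor 647; bound receptor imaged by confocal microscopy at 665 nm […].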

[10] = (§4) Induction of GAG biosynthesis in CHO pgsA-745 cells assessed as increase in GlcN level at 10 uM incubated for 48 hrs by immunostaining based confocal microscopic analysis relative to control; type: functional, Cricetulus griseus
[11] = Induction of GAG priming in CHO pgsA-745 cells assessed as increase in delta-UA-GalNAc6S level in from the cell culture media at 10 uM incubated for 24 hrs by LC-MS analysis relative to control; type: functional; conditions: Cricetulus griseus, time 48 hrs, in the assay text read “incubated for 48 hrs” for “incubated for 24 hrs”; outline: as §1
CHO [12] = test: Induction of GAG biosynthesis in CHO pgsA-745 cells assessed as increase in GalN level in culture media at 10 uM incubated for 48 hrs by immunostaining based confocal microscopic analysis relative to control; type: functional, cell-based; conditions: Cricetulus griseus
HCT-116 [13] = test: Induction of cell cycle arrest in human HCT-116 cells assessed as G2/M cell population level at 12.5 uM incubated for 24 hrs by propidium iodide /RNase staining based flow cytometry; type: functional
Outline: (§5)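 HCT116 cells (6 × 10^4/well, six-well plates) treated after 24 h for 24 h (12.5 or 15 μM for one conjugate, 20 μM for others; 0.1% DMSO vehicle); floating and trypsinized cells fixed in 70% ethanol at 4 °C overnight, stained with PI/RNase 15 min at room temperature, DNA content by flow cytometry; phase distribution versus control.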

HCT-116 [14] = test: Induction of apoptosis in human HCT-116 cells assessed as late apoptosis level at 12.5 uM […] by annexin-V/propidium iodide staining based flow cytometry relative to control; type: functional
CHO [15] = test: Induction of GAG priming in CHO pgsA-745 cells assessed as increase in specific CS staining […] at 10 uM incubated for 24 hrs by immunostaining based flow cytometry; type: functional, cell-based; conditions: Cricetulus griseus
Outline: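 CHO pgsA-745 cells treated 10 μM with 0.1% DMSO 24 h at 37 °C, trypsinized, fixed in 4% formaldehyde, digested with 1 mU chondroitinase ABC 20 min at 37 °C, stained overnight at 4 °C with mAb 2B6 then Alexa Fluor 488 anti-mouse secondary; fluorescence intensity read by flow cytometry.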

HCT-116 [16] = test: Induction of apoptosis in human HCT-116 cells assessed as increase in late apoptosis level at 7.5 uM […] by annexin-V/propidium iodide staining based flow cytometry relative to control; type: functional, cell-based
HCT-116 [17] = test: Induction of cell cycle arrest in human HCT-116 cells assessed as G2/M cell population level at 15 uM incubated for 24 hrs by propidium iodide /RNase staining based flow cytometry; type: functional; outline: as §5
HCT-116 [18] = test: Induction of apoptosis in human HCT-116 cells assessed as increase in early apoptosis level at 7.5 uM […] by annexin-V/propidium iodide staining based flow cytometry relative to control; type: functional
HCT-116 [19] = test: Induction of cell cycle arrest in human HCT-116 cells assessed as increase in G2/M cell population level at 12.5 uM incubated for 24 hrs by propidium iodide /RNase staining based flow cytometry relative to control; type: functional; outline: as §5
HCT-116 [20] = test: Induction of apoptosis in human HCT-116 cells assessed as early apoptosis level at 12.5 uM […] by annexin-V/propidium iodide staining based flow cytometry relative to control; type: functional
HCT-116 [21] = test: Induction of apoptosis in human HCT-116 cells assessed as increase in early apoptosis level at 40 uM incubated for 24 hrs by annexin-V/propidium iodide staining based flow cytometry relative to control; type: functional, cell-based
Outline: (§6)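 HCT116 cells were seeded at 6 × 10^4 cells/well and treated 24 h later in medium containing 0.1% DMSO, with DMSO alone as the control. Floating and trypsinized adherent cells were pooled and washed in binding buffer. They were stained with Annexin V/PI for 15 min at room temperature and read by flow cytometry. Early apoptotic cells were FITC+/PI−; late apoptotic cells were FITC+/PI+.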

HCT-116 [22] = test: Induction of cell cycle arrest in human HCT-116 cells assessed as increase in G2/M cell population level at 20 uM incubated for 24 hrs by propidium iodide /RNase staining based flow cytometry relative to control; type: functional; outline: as §5
HCT-116 [23] = test: Induction of apoptosis in human HCT-116 cells assessed as increase in late apoptosis level at 40 uM incubated for 48 hrs by annexin-V/propidium iodide staining based flow cytometry relative to control
HCT-116 [24] = test: Induction of apoptosis in human HCT-116 cells assessed as increase in late apoptosis level at 40 uM incubated for 24 hrs by annexin-V/propidium iodide staining based flow cytometry relative to control; type: functional, cell-based; outline: as §6
HCT-116 [25] = test: Induction of cell cycle arrest at S phase in human HCT-116 cells at 40 uM incubated for 24 hrs by propidium iodide /RNase staining based flow cytometry; type: functional
Outline: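 HCT116 cells (6 × 10^4/well) were seeded, then exposed 24 h later in complete medium, with 0.1% DMSO as the control. After 24 h, medium cells and trypsinized adherent cells were combined. Pellets were fixed in 70% ethanol at 4 °C overnight and stained with PI/RNase buffer for 15 min at room temperature. Phase distribution (G0/G1, S, G2/M) was measured by flow cytometry.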

CHO [26] = test: as §2; type: functional; conditions: Cricetulus griseus
[27] = Induction of GAG priming in CHO pgsA-745 cells assessed as change in UA-GalNAc relative intensity level at 10 uM incubated for 24 hrs by LC-MS analysis (reference value: 8.99); type: functional, Cricetulus griseus; outline: as §1
CHO [28] = test: as §4; type: functional; conditions: Cricetulus griseus
[29] = Induction of GAG priming in CHO pgsA-745 cells assessed as increase in non-sulfated delta-UA-GalNAc level in from the cell culture media at 10 uM incubated for 24 hrs by LC-MS analysis relative to control; type: functional; conditions: Cricetulus griseus, time 48 hrs, in the assay text read “incubated for 48 hrs” for “incubated for 24 hrs”; outline: as §1
[30] = Induction of GAG priming in CHO pgsA-745 cells assessed as change in UA-GalNAc6S relative intensity level at 10 uM incubated for 24 hrs by LC-MS analysis (reference value: 9.52); type: functional; conditions: Cricetulus griseus, time 48 hrs, in the assay text read “incubated for 48 hrs” for “incubated for 24 hrs”; outline: as §1
[31] = Induction of GAG priming in CHO pgsA-745 cells assessed as change in UA-GalNAc4S relative intensity level at 10 uM incubated for 24 hrs by LC-MS analysis (reference value: 1.01); type: functional; conditions: Cricetulus griseus, time 48 hrs, in the assay text read “incubated for 48 hrs” for “incubated for 24 hrs”; outline: as §1

SMILES | Activity (CHO [1]) | IC50 (HCT-116 [5]) [µM] | IC50 (HT-29) [µM] | IC50 (A549) [µM] | IC50 (NCI-H1299) [µM] | fold change (FC) [7] | Activity (CHO [9]) | fold change (FC) [11] | Activity (CHO [12]) | Activity (HCT-116 [21]) | Activity (HCT-116 [22]) | Activity (HCT-116 [23]) | also measured
CC(=O)O[C@@H]1[C@@H](OC(C)=O)[C@H](OC(C)=O)CO[C@H]1n1[se]c2ccccc2c1=O | inactive | 6.4 | 7.3 | 7 | 7 | 34.5 | Active | 3.4 | inactive |  |  |  | fold change (FC) [2]: 100; fold change (FC) [3]: 27.6; fold change (FC) [4]: 2.24; Activity (HCT-116 [5]): Dose-dependent effect; fold change (FC) [6]: 100; Activity (HT-29): Dose-dependent effect; Activity (A549): Dose-dependent effect; Activity (NCI-H1299): Dose-dependent effect; fold change (FC) [8]: 100; fold change (FC) [10]: 12.2; Activity (HCT-116 [13]): 45.2%; Activity (HCT-116 [14]): 13.18%; Activity (CHO [15]): Active; Activity (HCT-116 [16]): Active; Activity (HCT-116 [17]): 51.9%; fold change (FC) (HCT-116 [18]): 27.7; fold change (FC) (HCT-116 [19]): 1.3; Activity (HCT-116 [20]): 10.97%
CC(=O)OC[C@H]1O[C@@H](n2[se]c3ccccc3c2=O)[C@H](OC(C)=O)[C@@H](OC(C)=O)[C@@H]1OC(C)=O |  | 18 | 11.9 | 20.4 | 19 |  |  |  |  | Active | Active | Active | 
CC(=O)OC[C@H]1O[C@@H](O[C@H]2[C@H](OC(C)=O)[C@@H](OC(C)=O)[C@H](n3[se]c4ccccc4c3=O)O[C@@H]2COC(C)=O)[C@H](OC(C)=O)[C@@H](OC(C)=O)[C@H]1OC(C)=O |  | 24.2 | 32.3 | 36.5 | 34 |  |  |  |  | Active | Active | Active | 
CC(=O)OC[C@H]1O[C@@H](n2[se]c3ccccc3c2=O)[C@H](OC(C)=O)[C@@H](OC(C)=O)[C@H]1OC(C)=O |  | 17.8 | 19.3 | 25.2 | 21.6 |  |  |  |  | Active | Active | Active | 
O=c1c2ccccc2[se]n1-c1ccccc1 [EBSELEN] |  | 50 | 50.4 | 16.8 | 27.7 |  |  |  |  | Active |  |  | Activity (HCT-116 [24]): Active; Activity (HCT-116 [25]): Active
O[C@@H]1[C@@H](O)[C@H](Oc2ccccc2)OC[C@H]1O | Active |  |  |  |  | <=99 | inactive | 10.5 | Active |  |  |  | Activity (CHO [26]): Active; fold change (FC) [27]: 100; Activity (CHO [28]): Active; fold change (FC) [29]: 11; fold change (FC) [30]: 100; fold change (FC) [31]: 100
